Several values for one entry are separate records, joined by “and”; a condition that tells them apart may be missing. Identical values can stand only once. Entries after “also recorded” stand apart in the source; their conditions may differ.
What was measured:
[1] = system: relapsed or refractory B‐cell lymphoma; assay: Phase I study: antitumor activity, Lugano Classification; type: in vivo, human
In short: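 Oral dosing: 800 mg single dose in 4-day cycle 0, then 800 mg BID in 28-day cycles. Response assessed by CT per Lugano Classification. Bone marrow aspiration or biopsy if screening was positive or unconfirmed, to confirm CR, or when clinically indicated. Best overall response summarized overall and by DLBCL or FL in patients receiving ≥1 dose. ORR given with two-sided Clopper-Pearson exact 95% CIs.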

CYP3A4 = settings: ref Unpublished data in Eisai, cited from earlier work
[2] = cited from earlier work
[3] = system: Japanese patients with relapsed or refractory B‐NHL; assay: Phase I study: safety, adverse events and DLT; type: in vivo, human
In short: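 Patients received 800 mg orally once in a 4-day cycle 0, then 800 mg BID in 28-day cycles; reduction to 600 then 400 mg BID permitted. AEs graded by CTCAE v4.03, with hematology, chemistry, urinalysis, vital signs, 12-lead ECG and LVEF by echo/MUGA. DLT assessed over cycles 0–1 in patients completing both with ≥75% cycle-1 compliance, or having DLT. Safety set: ≥1 dose.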

[4] = Phase I study: plasma and urine pharmacokinetics; type: in vivo, human; settings: for R ss: AUC(0-12h) on cycle 1 day 15/AUC(0-inf) on cycle 0 day 1; for t max: median (minimum, maximum)
[5] = system: refractory B‐NHL and advanced solid tumors; settings: study outside of Japan; cited from earlier work
[6] = seven treated patients, investigator assessment

## CCN(c1cc(-c2ccc(CN3CCOCC3)cc2)cc(C(=O)NCc2c(C)cc(C)[nH]c2=O)c1C)C1CCOCC1 [Tazemetostat]
[1]; DLBCL
  responses in patients with DLBCL: one of three
[1]; DLBCL (n = 3), 800 mg BID
  Best overall response: Complete response (CR): 1 (33.3) n (%)
  Best overall response: Not evaluable: 0 (0.0) n (%)
  Best overall response: Partial response (PR): 0 (0.0) n (%)
  Best overall response: Progressive disease: 2 (66.7) n (%)
  Best overall response: Stable disease: 0 (0.0) n (%)
  Objective response rate (CR + PR): 1 (33.3) n (%)
[1]; FL
  responses in patients with FL: three of four
[1]; FL (n = 4), 800 mg BID
  Best overall response: Complete response (CR): 0 (0.0) n (%)
  Best overall response: Not evaluable: 0 (0.0) n (%)
  Best overall response: Partial response (PR): 3 (75.0) n (%)
  Best overall response: Progressive disease: 0 (0.0) n (%)
  Best overall response: Stable disease: 1 (25.0) n (%)
  Objective response rate (CR + PR): 3 (75.0) n (%)
[1]; Total (n = 7), 800 mg BID
  Best overall response: Complete response (CR): 1 (14.3) n (%)
  Best overall response: Not evaluable: 0 (0.0) n (%)
  Best overall response: Partial response (PR): 3 (42.9) n (%)
  Best overall response: Progressive disease: 2 (28.6) n (%)
  Best overall response: Stable disease: 1 (14.3) n (%)
  Objective response rate (CR + PR): 4 (57.1) n (%)
[1]; all patients (4/7), 800 mg BID
  ORR: 57.1%
[1]; n = 7
  patients who experienced a reduction of tumor burden: 85.7%
[1]; one patient with FL with gain‐of‐function mutation in EZH2, partial response
  maximum change in the sum of the product of the diameters from baseline in the target lesion: −82.3%
[1]; [6]
  CR as BOR: 14.3%
  PR as BOR: 42.9%
  progressive disease as BOR: 28.6%
  stable disease as BOR: 14.3%
CYP3A4; in vitro
  effect on the activity of CYP3A4: induce and inhibit
CYP3A4
  metabolizing enzyme: mainly metabolized by CYP3A4
[2]; 99 patients
  treatment‐related deaths: no treatment‐related deaths
[2]; all 99 patients
  treatment‐related grade 3 or higher AE anemia: 2%
  treatment‐related grade 3 or higher AE neutropenia: 3%
  treatment‐related grade 3 or higher AE thrombocytopenia: 3%
[2]; four of 99 patients
  Treatment‐related SAEs: 4%
[3]; 800 mg BID, n = 7
  Anemia, all TEAEs, Grade ≥3: 1 (14.3) patients (%)
  Anemia, all TEAEs, all grades: 2 (28.6) patients (%)
  Anemia, treatment‐related TEAEs, Grade ≥3: 1 (14.3) patients (%)
  Anemia, treatment‐related TEAEs, all grades: 2 (28.6) patients (%)
  Blood creatinine increased, all TEAEs, Grade ≥3: 0 (0.0) patients (%)
  Blood creatinine increased, all TEAEs, all grades: 2 (28.6) patients (%)
  Blood creatinine increased, treatment‐related TEAEs, Grade ≥3: 0 (0.0) patients (%)
  Blood creatinine increased, treatment‐related TEAEs, all grades: 1 (14.3) patients (%)
  Constipation, all TEAEs, Grade ≥3: 0 (0.0) patients (%)
  Constipation, all TEAEs, all grades: 3 (42.9) patients (%)
  Constipation, treatment‐related TEAEs, Grade ≥3: 0 (0.0) patients (%)
  Constipation, treatment‐related TEAEs, all grades: 1 (14.3) patients (%)
  Dry eye, all TEAEs, Grade ≥3: 0 (0.0) patients (%)
  Dry eye, all TEAEs, all grades: 2 (28.6) patients (%)
  Dry eye, treatment‐related TEAEs, Grade ≥3: 0 (0.0) patients (%)
  Dry eye, treatment‐related TEAEs, all grades: 0 (0.0) patients (%)
  Dry skin, all TEAEs, Grade ≥3: 0 (0.0) patients (%)
  Dry skin, all TEAEs, all grades: 2 (28.6) patients (%)
  Dry skin, treatment‐related TEAEs, Grade ≥3: 0 (0.0) patients (%)
  Dry skin, treatment‐related TEAEs, all grades: 2 (28.6) patients (%)
  Dysgeusia, all TEAEs, Grade ≥3: 0 (0.0) patients (%)
  Dysgeusia, all TEAEs, all grades: 3 (42.9) patients (%)
  Dysgeusia, treatment‐related TEAEs, Grade ≥3: 0 (0.0) patients (%)
  Dysgeusia, treatment‐related TEAEs, all grades: 3 (42.9) patients (%)
  Fatigue, all TEAEs, Grade ≥3: 1 (14.3) patients (%)
  Fatigue, all TEAEs, all grades: 2 (28.6) patients (%)
  Fatigue, treatment‐related TEAEs, Grade ≥3: 1 (14.3) patients (%)
  Fatigue, treatment‐related TEAEs, all grades: 2 (28.6) patients (%)
  Insomnia, all TEAEs, Grade ≥3: 0 (0.0) patients (%)
  Insomnia, all TEAEs, all grades: 2 (28.6) patients (%)
  Insomnia, treatment‐related TEAEs, Grade ≥3: 0 (0.0) patients (%)
  Insomnia, treatment‐related TEAEs, all grades: 1 (14.3) patients (%)
  Leukopenia, all TEAEs, Grade ≥3: 1 (14.3) patients (%)
  Leukopenia, all TEAEs, all grades: 2 (28.6) patients (%)
  Leukopenia, treatment‐related TEAEs, Grade ≥3: 0 (0.0) patients (%)
  Leukopenia, treatment‐related TEAEs, all grades: 1 (14.3) patients (%)
  Muscle spasms, all TEAEs, Grade ≥3: 0 (0.0) patients (%)
  Muscle spasms, all TEAEs, all grades: 2 (28.6) patients (%)
  Muscle spasms, treatment‐related TEAEs, Grade ≥3: 0 (0.0) patients (%)
  Muscle spasms, treatment‐related TEAEs, all grades: 2 (28.6) patients (%)
  Nasopharyngitis, all TEAEs, Grade ≥3: 0 (0.0) patients (%)
  Nasopharyngitis, all TEAEs, all grades: 5 (71.4) patients (%)
  Nasopharyngitis, treatment‐related TEAEs, Grade ≥3: 0 (0.0) patients (%)
  Nasopharyngitis, treatment‐related TEAEs, all grades: 0 (0.0) patients (%)
  Neutropenia, all TEAEs, Grade ≥3: 1 (14.3) patients (%)
  Neutropenia, all TEAEs, all grades: 2 (28.6) patients (%)
  Neutropenia, treatment‐related TEAEs, Grade ≥3: 0 (0.0) patients (%)
  Neutropenia, treatment‐related TEAEs, all grades: 1 (14.3) patients (%)
  Rash, all TEAEs, Grade ≥3: 0 (0.0) patients (%)
  Rash, all TEAEs, all grades: 2 (28.6) patients (%)
  Rash, treatment‐related TEAEs, Grade ≥3: 0 (0.0) patients (%)
  Rash, treatment‐related TEAEs, all grades: 2 (28.6) patients (%)
  Stomatitis, all TEAEs, Grade ≥3: 0 (0.0) patients (%)
  Stomatitis, all TEAEs, all grades: 2 (28.6) patients (%)
  Stomatitis, treatment‐related TEAEs, Grade ≥3: 0 (0.0) patients (%)
  Stomatitis, treatment‐related TEAEs, all grades: 2 (28.6) patients (%)
  Thrombocytopenia, all TEAEs, Grade ≥3: 2 (28.6) patients (%)
  Thrombocytopenia, all TEAEs, all grades: 3 (42.9) patients (%)
  Thrombocytopenia, treatment‐related TEAEs, Grade ≥3: 2 (28.6) patients (%)
  Thrombocytopenia, treatment‐related TEAEs, all grades: 3 (42.9) patients (%)
[3]; cycles 0 and 1, six evaluable patients, 800 mg BID
  dose‐limiting toxicity (DLT): No DLTs; also recorded: did not observe any DLT
[3]; n = 7
  AE anemia: 29%
  AE constipation: 42.9%
  AE dry skin: 29%
  AE dysgeusia: 42.9% and 43%
  AE fatigue: 29%
  AE leading to dose reduction: 14.3%
  AE nasopharyngitis: 71.4%
  AE rash: 29%
  AE stomatitis: 29%
  AE thrombocytopenia: 42.9% and 43%
  AEs leading to dose interruption: 57.1%
  Grade 3 AE anemia: 14.3%
  Grade 3 AE fatigue: 14.3%
  Grade 3 AE hypophosphatemia: 14.3%
  Grade 3 AE increased γ‐glutamyltransferase: 14.3%
  Grade 3 AE leukopenia: 14.3%
  Grade 3 AE lymphopenia: 14.3%
  Grade 3 AE neutropenia: 14.3%
  Grade 3 AE squamous cell carcinoma of the tongue: 14.3%
  Grade 3 AE thrombocytopenia: 28.6%
  Grade 3 or higher AEs: 57.1%
  Grade 4 AE increased levels of blood triglycerides: 14.3%
  Grade 4 AE intestinal perforation: 14.3%
  TR‐AE dysgeusia: 42.9%
  TR‐AE thrombocytopenia: 42.9%
  grade 2 peripheral neuropathy, leading to drug dose reduction: 14.3%
  patients having at least one TR‐AE: 85.7%
  patients who died or had AEs resulting in death: None
  patients who experienced at least one AE: seven
  treatment‐related serious AEs: No treatment‐related serious AEs
[3]; n = 7, intestinal perforation and squamous cell carcinoma of the tongue
  Serious AEs: 28.6%
[3]; n = 7, listed as tazemetostat
  treatment‐related serious AEs: both assessed as not related to study drug; also recorded: No treatment‐related SAEs
[3]; n = 7, section 3.2
  patients who received a reduction in the tazemetostat dose: 14.3%
[3]; one patient
  time to first dose reduction: 4.9 months
[4]; 800 mg oral
  absorption after oral administration: rapidly absorbed
[4]; mean (SD)
  R ss: 0.849 (0.277)
[4]; mean (SD), listed as tazemetostat
  R ss: 0.849
[4]; both after C0D1 and C1D15 dosing
  mean urinary excretion of tazemetostat: less than 3%
[4]; human, plasma, oral, 800 mg
  Vd/F: 1910 L
[4]; human, plasma, oral, 800 mg BID, AUC(0‐ t ), plasma, after multiple doses, Cycle 1 day 15, last sampling time point 12 h, mean (SD), N = 7
  AUC: 4490 ng·h/mL
[4]; human, plasma, oral, 800 mg BID, t max, plasma, after multiple doses, Cycle 1 day 15, N = 7
  t max: ~1 h
[4]; human, plasma, oral, 800 mg, AUC(0‐12 h), plasma, after single dose, Cycle 0 day 1, mean (SD), N = 7
  AUC: 4700 ng·h/mL
[4]; human, plasma, oral, 800 mg, AUC(0‐ t ), plasma, after single dose, Cycle 0 day 1, last sampling time point 72 h, mean (SD), N = 7
  AUC: 5990 ng·h/mL
[4]; human, plasma, oral, 800 mg, AUC(0‐inf), plasma, after single dose, Cycle 0 day 1, mean (SD), N = 7
  AUC: 6030 ng·h/mL
[4]; human, plasma, oral, 800 mg, t max, plasma, after single dose, Cycle 0 day 1, N = 7
  t max: ~2 h
[4]; human, plasma, po, 800 mg
  Cmax: 1150 ng/mL
[4]; plasma, after multiple doses 800 mg BID, Cycle 1 day 15, mean (SD), N = 7
  C ss,min: 95.1 (37.7) ng/mL
[4]; plasma, after multiple doses, Cycle 1 day 15, N = 7
  t max: 1.05 (0.88, 2.03) h
[4]; plasma, after single dose, Cycle 0 day 1, N = 7
  t max: 1.97 (0.95, 4.08) h
[5]
  recommended dose: 800 mg BID
